In brackets after ≈: the same amount, converted by molar mass. Values belong to the compound of their own block, whether it stands above or below them. Activity calls are given as the source filed them. The calls are words filed in the database; no cut-off is given here.
Experiments:
Type in all cases: functional
[1] = system: Bacillus subtilis; assay: Antibacterial activity against Bacillus subtilis ATCC 6051 at 50 ug/disk; settings: read-out: IZ
Procedure, shortened: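 Standard paper-disk agar diffusion test at 50 µg per disk; activity read as the diameter of the inhibition zone in mm.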

[2] = system: Staphylococcus aureus; assay: Antibacterial activity against Staphylococcus aureus ATCC 29213 at 100 ug/disk; settings: for zone of inhibition at 100 µg/disc: read-out: IZ
[3] = system: Candida albicans; assay: Antimicrobial activity against Candida albicans ATCC 14053 at 100 ug/disk; settings: for zone of inhibition at 100 µg/disc: read-out: IZ
[4] = system: Aspergillus flavus; assay: Antifungal activity against Aspergillus flavus NRRL 6541 at 200 ug/disk; settings: read-out: IZ
Procedure, shortened: (§1)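 Agar disk diffusion at 200 µg/disk against each fungal strain, scored as the inhibition zone diameter in mm.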

[5] = system: Fusarium verticillioides; assay: Antifungal activity against Fusarium verticillioides NRRL 25457 at 200 ug/disk; settings: read-out: IZ; procedure, shortened: as §1
[6] = system: Aspergillus flavus; assay: Antifungal activity against Aspergillus flavus NRRL 6541 after 48 hrs; settings: NRRL 6541, 48 h
Procedure, shortened: (§2)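 Broth microdilution in 96-well plates at 1, 3, 5, 10 and 25 µg/mL, with eight replicate wells per level. Compound in MeOH was dried in the well, redissolved in 10 µL MeOH, then 200 µL potato dextrose broth with about 8000 conidia was added (about 4 × 10^4/mL). For A. flavus, conidia came from 14-day PDA cultures at 25 °C and were filtered through cheesecloth. Plates were incubated 48 h at 25 °C and read on a plate reader every 8-16 h against MeOH-only controls. MIC is the lowest level with no growth. Nystatin was the positive control. F. verticillioides was run analogously.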

[7] = system: Fusarium verticillioides; assay: Antifungal activity against Fusarium verticillioides NRRL 25457 after 48 hrs; settings: NRRL 25457, 48 h; procedure, shortened: as §2
[8] = system: Aspergillus flavus; assay: Antifungal activity against Aspergillus flavus NRRL 6541 at >25 ug/mL after 48 hrs relative to control; settings: in the assay text read “25 ug/mL” for “>25 ug/mL”; procedure, shortened: as §2

MIC [6]: 10 µg/mL (≈ 29.7 µM)
MIC [7]: 5 µg/mL (≈ 14.9 µM)
SMILES: O=C1C=CC2(Oc3cccc4cccc(c34)O2)[C@H]2[C@H]1[C@@H](O)C=C[C@H]2O [DECASPIRONE A]
zone of inhibition at 50 µg/disc [1]: 39 mm
zone of inhibition at 100 µg/disc [2]: 41 mm
zone of inhibition at 100 µg/disc [3]: 30 mm
zone of inhibition at 200 µg/disc [4]: 20 mm
zone of inhibition at 200 µg/disc [5]: 20 mm

SMILES: CC(=O)O[C@@H]1C=C[C@H](O)[C@H]2C(=O)C=CC3(Oc4cccc5cccc(c45)O3)[C@@H]21 [DECASPIRONE D]
zone of inhibition at 50 µg/disc [1]: 30 mm
zone of inhibition at 100 µg/disc [2]: 30 mm
zone of inhibition at 100 µg/disc [3]: 13 mm

SMILES: CC(=O)O[C@H]1C=C[C@@H](O)[C@@H]2[C@@H]1C(=O)C=CC21Oc2cccc3cccc(c23)O1 [DECASPIRONE E]
zone of inhibition at 50 µg/disc [1]: 30 mm
Activity [2]: inactive
zone of inhibition at 100 µg/disc [3]: 17 mm

MIC [6]: > 25 µg/mL
MIC [7]: 25 µg/mL (≈ 73.9 µM)
SMILES: O=C1C=CC2(Oc3cccc4cccc(c34)O2)[C@H]2[C@H]1[C@@H](O)CC[C@H]2O [DECASPIRONE C]
zone of inhibition at 50 µg/disc [1]: 34 mm
zone of inhibition at 100 µg/disc [2]: 28 mm
Activity [3]: inactive
zone of inhibition at 200 µg/disc [4]: 15 mm
zone of inhibition at 200 µg/disc [5]: 26 mm
Activity [8]: 27%

SMILES: CC(=O)O[C@H]1C=C[C@@H](O)[C@@H]2[C@@H]1[C@@H](O)C=CC21Oc2cccc3cccc(c23)O1 [DECASPIRONE B]
zone of inhibition at 50 µg/disc [1]: 19 mm
Activity [2]: inactive
Activity [3]: inactive
